Calls of active or inactive are those of the source. The calls are words filed in the database; no cut-off is given here.
Key:
[1] = system: Mus musculus; assay: Antiinflammatory activity in Balb/c mouse model of LPS-induced endotoxemia assessed as increase in survival rate at 1 mg/kg, ip pretreated for 1 hr followed by LPS-challenge measured over 72 hrs relative to control; format: functional
In short: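 Female-unspecified BALB/c mice given compound i.p. 1 h before i.p. LPS (20 mg·kg−1); survival followed over 72 h.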

[2] = system: BMDC; assay: Increase in microRNA155 expression in LPS-induced C57BL/6 mouse BMDC at 25 uM pretreated for 30 mins followed by LPS-challenge measured after 6 hrs by qRT-PCR analysis; format: functional, cell-based
In short: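 Total RNA was extracted from BMDCs with TRIzol and reverse transcribed. miR-146a, miR-155 and miR-187 were quantified by real-time qPCR with gene-specific primers.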

[3] = system: Mus musculus; assay: Antiseptic activity in Balb/c mouse model of Escherichia coli K1 infection-induced sepsis assessed as reduction in serum AST level at 1 mg/kg, ip pretreated for 1 hr followed by Escherichia coli K1 infection measured after 2 hrs by ELISA; format: functional, organism-based
[4] = system: BMDC; assay: Inhibition of Escherichia coli K1 infection-induced immune response in C57BL/6 mouse BMDC assessed as increase in IL10 secretion at 25 uM pretreated for 30 mins followed by Escherichia coli K1 infection for 6 hrs by ELISA; format: functional, cell-based
In short: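 BMDCs from C57BL/6 mice were given 25 μM compound and E. coli K1, […]. Timing was: compound 30 min before a 6 h infection; cotreatment for 6 h; or compound for 30–120 min with 6 h infection. Supernatant cytokines (TNF-α, IL-6, IL-10, IL-12p70) were measured by ELISA. At least three experiments in triplicate.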

Which results are given for `COc1ccc(-c2oc3cc(O)cc(O)c3c(=O)c2O)cc1O` [TAMARIXETIN]?
Activity [1]: 80%; Activity [2]: Active; Activity [3]: Active; inhibition [4]: Active

— ChEMBL document CHEMBL4145607, “Tamarixetin Exhibits Anti-inflammatory Activity and Prevents Bacterial Sepsis by Increasing IL-10 Production” (J Nat Prod, 2018)
